The list is not random: actives were taken first. Their share in the collection is about 2.3%.
TRPC6 inh: mouse TRPC6 channel inhibitors, primary screen, cell-based, HEK293, membrane potential dye; Short transient receptor potential channel 6 (Mus musculus), Q61143; ACh-evoked depolarization; hits give low values; B-score at 10 µM; actives 1.1% (n = 310,000); AID 2553, 2010;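 active = B-score under library mean minus 3 SD, initial fluorescence not abnormally high, positive integrated signal ratio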;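 also: B-score derived from integrated fluorescence ratio over the kinetic read; more negative B-score means stronger inhibition of depolarization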
Target sequence (Q61143 whole entry, looked up): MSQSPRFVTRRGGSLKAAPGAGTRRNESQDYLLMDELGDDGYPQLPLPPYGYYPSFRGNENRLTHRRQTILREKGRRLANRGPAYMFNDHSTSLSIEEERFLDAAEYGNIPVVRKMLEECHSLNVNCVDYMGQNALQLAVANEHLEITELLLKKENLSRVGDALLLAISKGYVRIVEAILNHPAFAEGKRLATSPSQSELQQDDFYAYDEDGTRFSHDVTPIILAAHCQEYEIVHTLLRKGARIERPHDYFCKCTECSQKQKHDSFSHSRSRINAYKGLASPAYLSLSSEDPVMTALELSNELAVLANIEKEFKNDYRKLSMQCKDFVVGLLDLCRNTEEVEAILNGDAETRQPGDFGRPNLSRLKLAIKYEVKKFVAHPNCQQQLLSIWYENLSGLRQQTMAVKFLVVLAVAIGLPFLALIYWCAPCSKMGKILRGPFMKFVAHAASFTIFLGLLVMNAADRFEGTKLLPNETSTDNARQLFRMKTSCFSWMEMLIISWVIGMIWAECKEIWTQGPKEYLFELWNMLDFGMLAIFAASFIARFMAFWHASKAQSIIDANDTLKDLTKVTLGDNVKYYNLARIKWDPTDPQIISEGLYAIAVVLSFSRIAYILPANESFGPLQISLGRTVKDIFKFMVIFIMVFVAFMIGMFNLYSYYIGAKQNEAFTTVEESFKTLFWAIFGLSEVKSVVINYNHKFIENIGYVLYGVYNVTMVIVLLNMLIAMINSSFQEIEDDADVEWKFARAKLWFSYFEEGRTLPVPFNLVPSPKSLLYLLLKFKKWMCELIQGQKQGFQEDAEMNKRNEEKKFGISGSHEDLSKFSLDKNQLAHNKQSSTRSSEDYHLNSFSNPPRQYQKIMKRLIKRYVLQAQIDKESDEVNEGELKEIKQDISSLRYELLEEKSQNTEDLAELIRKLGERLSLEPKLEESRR
TRPC4 agonist: activators of mouse TRPC4 channel, primary screen, Fluo4 calcium, HEK293 TRPC4beta/mu-opioid cells; Fluo4 calcium fluorescence; hits give high values; B-score at 10 µM; AID 2237, 2010; Short transient receptor potential channel 4 (Mus musculus), Q9QUQ5; actives 0.49% (n = 310,000);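 active = B-score above 5 SD of library B-scores, and initial fluorescence ratio not above library mean plus 5 SD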;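 also: positive B-score marks a calcium rise read as TRPC4 activation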
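System: HEK293 cells stably co-expressing mouse TRPC4beta and mu-opioid receptor; Schedule: Fluo4 dye loading 45 min at room temperature, 110 s recording; Detection: Fluo4 fluorescence, kinetic; Evaluation: B-scored integrated calcium fluorescence ratio; Controls: buffer (low) and maximal DAMGO (high).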
TRPC6 activator: mouse TRPC6 channel activators, primary screen, cell-based, HEK293, membrane potential dye | actives 0.13% (n = 310,000) | AID 2550, 2010 | B-score at 10 µM | Short transient receptor potential channel 6 (Mus musculus), Q61143 | HEK293-TRPC6 membrane potential dye fluorescence; hits give high values;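 active = B-score of the integrated fluorescence ratio above library mean plus 3 SD, and starting fluorescence ratio within library mean plus 5 SD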;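 also: higher score means more depolarization so channel activation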
TRPC4 block: inhibitors of mouse TRPC4 channel, primary screen, Fluo4 calcium, HEK293 TRPC4beta/mu-opioid cells; Short transient receptor potential channel 4 (Mus musculus), Q9QUQ5; DAMGO-evoked Fluo4 calcium flux; hits give low values; B-score at 10 µM; actives 0.39% (n = 300,000);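 active = B-score over 3 SD under the library average, no early fluorescence shift, positive overall ratio signal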
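Assay system: HEK293 cells with stable TRPC4beta plus mu-opioid receptor expression. Dosing: single dose. Measured by: Fluo4 Ca2+ flux fluorescence. Also added: DAMGO in two steps, submaximal then maximal. Read-out: B score from integrated Fluo4 fluorescence ratio.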
TRPC4 potent: positive allosteric modulators of TRPC4, primary screen, cell-based, mouse TRPC4beta, HEK293 mu-opioid, Fluo-4 calcium; DAMGO EC20, Fluo-4 Ca2+ flux; hits give high values; B-score at 10 µM; AID 2227, 2009; Short transient receptor potential channel 4 (Mus musculus), Q9QUQ5; actives 0.42% (n = 310,000);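 active = B-score of calcium response area above 5 SD of library B-scores, with initial fluorescence ratio within 5 SD of library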
Large screens that a line does not name were inactive.

CCCSc1nnc(NC(=O)c2sc3nc(-c4cccs4)ccc3c2N)s1	none
Clc1cccc(-c2nc(NCCN3CCOCC3)c3ccccc3n2)c1	none
COc1cc(O)cc2c1[C@@H]1Oc3c(ccc(O)c3CC=C(C)C)[C@@H]1CO2	none
CC(C)(c1ccccc1)c1ccc(OCC(O)CNC2CCN(Cc3ccccc3)CC2)cc1 (stereo not given)	TRPC4 agonist 92
CCN1CCN(c2ccc(NC(=O)c3ccco3)cc2)CC1	none
COc1cccc(-c2nc(=S)c3c(n2Cc2ccco2)CCCC3)c1	none
COc1cccc(CNCc2ccc(OC)c3ccccc23)c1OC	none
CCOc1ccc(C(=O)c2cnc3ccccc3c2N2CCN(CC)CC2)cc1	TRPC4 block -5
O=C(CN1CCN(S(=O)(=O)c2ccc(Br)cc2)CC1)N/N=C/c1cccs1	none
COc1ccc(CN2CCN(CC(O)Cn3c4ccccc4c4ccccc43)CC2)cc1 (stereo not given)	TRPC4 agonist 79
Cc1c(N2C(=O)/C(=C\C3CC=CCC3)SC2=S)c(=O)n(-c2ccccc2)n1C (stereo not given)	TRPC4 potent 17
CCc1nnc(NC(=O)c2nc3nc(C)cc(C)n3n2)s1	TRPC6 inh -5.5
CCn1cc(CN2CCN(Cc3ccccc3)C(CCO)C2)c2ccccc21 (stereo not given)	TRPC4 agonist 58
CC(/C=C/C=C/c1ccccc1)=N/NC(=O)c1ccc2c(c1)OCCO2	none
CCOC(=O)CSc1nc2c(sc(=S)n2-c2ccccc2OC)c(=O)n1-c1ccccc1OC	none
COc1ccc(COC(=O)c2sc3nc4n(c(=O)c3c2C)CCC4)cc1	none
CC(C)C(=O)N1CCN(c2nc(-c3ccccc3)c3c(c2C#N)CCCC3)CC1	TRPC4 potent 14
CN(C)c1ccc(-c2nc3ccccc3n2C)cc1	TRPC4 agonist 46
Cc1cc(/C=C2/C(=N)N3C(=NC2=O)SN=C3S(C)(=O)=O)c(C)n1-c1ccccc1F	TRPC4 block -6
Cc1ccc2oc(C(=O)N(C)Cc3ccc(C)o3)c(C)c2c1	TRPC4 block -6
[O-]/[N+](=C\c1ccncc1)c1ccc(Br)cc1	none
S=C(NCCc1cnc[nH]1)NC1CCCC1	TRPC4 agonist 98
CC(O)(C#CCN1CCOCC1)c1ccccc1 (stereo not given)	none
O=S(=O)(NCC(c1cccs1)N1CCc2ccccc2C1)c1ccccc1 (stereo not given)	none
Cc1ccc(Cl)cc1NC(=O)CCC(=O)O	none
Cc1cc(C(=O)CN2C(=O)NC3(CCCc4sccc43)C2=O)c(C)n1-c1ccc(Cl)cc1 (stereo not given)	TRPC4 potent 10
COc1ccc(OC)c(S(=O)(=O)NCC(c2cccs2)N2CCc3ccccc3C2)c1 (stereo not given)	none
CCCCNC(=O)O[C@H]1C[C@@H]2CCN3C(=O)CCC[C@H]([C@H]1Cc1ccccc1)[C@H]23	none
COc1ccc(CCNC(=S)N2CCC(Cc3ccccc3)CC2)cc1OC	none
Cc1cc(C)cc(N(C(=O)Cc2cccs2)C(C(=O)NC2CCCCC2)c2ccccn2)c1 (stereo not given)	none
OCCC1CN(Cc2cccn2-c2cccnc2)CCN1CCc1ccccc1 (stereo not given)	TRPC4 block -5
CSc1nnc(NC(=O)c2cc(=O)c3cc(C)cc(C)c3o2)s1	none
CN(C)C(CNC(C(=O)Nc1ccc(F)cc1)c1ccccc1)c1ccccc1 (stereo not given)	TRPC4 agonist 139
CCCCn1nnnc1SCC(=O)c1cc(Cl)ccc1OC	none
Cc1[nH]c2ccccc2c1N=Nc1ccccc1F	TRPC4 block -6
COC(=O)C(NC(=O)CCc1nnc2ccc(N3CCCCC3)nn12)C(C)C (stereo not given)	none
COc1ccc(C)cc1S(=O)(=O)NC1CCCC1	none
CCOc1ncccc1C(=O)NCC(c1ccccc1)N(C)C (stereo not given)	TRPC4 agonist 126
CCOC(=O)c1c(CSC(=N)N)n(-c2ccccc2)c2cc(Br)c(OC(C)=O)cc12	TRPC4 potent 14
CCCCN(C)CCCNC(=O)C1CCC(CNS(=O)(=O)c2c(C)cc(C)cc2C)CC1 (stereo not given)	TRPC4 potent 12
CN(C)CCN(C(=O)c1cc(Cl)sc1Cl)c1nc2ccc(F)cc2s1	none
Cc1ccc(C)c(CN2CCC(CNC(=O)Nc3ccc(C)c(C)c3)CC2)c1	TRPC4 potent 11
CCc1ccc(OC(C)C(=O)Nc2ccc(S(=O)(=O)Nc3nccs3)cc2)cc1 (stereo not given)	TRPC4 potent 12
Cc1cc(C)n(S(=O)(=O)c2ccc(C(C)(C)C)cc2)n1	TRPC6 inh -6.6
CCOC(=O)C1CCCN(C(=O)CCCn2nnnc2CN2CCOCC2)C1 (stereo not given)	TRPC4 potent 23
Cc1ccc(-n2nc(C(N)=O)nc2-c2ccccc2)cc1	none
O=C(NC(=S)NNC(=O)c1ccco1)c1ccc(Br)cc1	TRPC4 agonist 121, TRPC4 block -8
CN(C)S(=O)(=O)c1cccc(COC(=O)c2ccc(Cl)cc2O)c1	TRPC4 potent 17
Cc1ccc(C)c(CN2CCC(CNC(=O)Nc3ccc(Cl)cc3)CC2)c1	TRPC4 potent 14
Cc1ccc(Cn2c(=N)c(C(=O)NCC3CCCO3)cc3c(=O)n4ccccc4nc32)cc1 (stereo not given)	TRPC4 potent 47
CCC(C)NC(=S)N1CCN(C(c2ccccc2)c2ccccc2)CC1 (stereo not given)	none
Cc1ccc(/C=C2\SC(N3CCCCC3)=NC2=O)cc1	TRPC4 potent 12
O=S(=O)(O)c1ccc(N2N=C(c3ccccc3)CC2c2ccccc2)cc1 (stereo not given)	none
O=C(NCCCN1CCCC1=O)c1cc(S(=O)(=O)N2CCOCC2)ccc1Cl	none
COc1ccccc1N1CCN(Cc2cc(=O)c(OCC(=O)NC3CCCC3)co2)CC1	TRPC4 potent 108
O=C(O)CCC(=O)N1CCN(c2nc3ccccc3s2)CC1	TRPC4 potent 20
O=C(NCc1ccccc1)C1=C[C@H](c2ccccc2)C[C@H](OCc2ccc(CO)cc2)O1	TRPC4 agonist 176
N#CC1=C(N)C(C#N)(C#N)C(c2cccnc2)C2CC(c3ccccc3)CC=C12 (stereo not given)	TRPC4 potent 36
CN1CCCC(OC(=O)c2ccccc2F)C1 (stereo not given)	none
